Assay outcomes as filed in PubChem BioAssay.
Sampled rows, rich in hits. Any-hit rate of the full collection: about 2.3%.
OXTR potentiate – human OXTR potentiators, primary screen, fluorescence, CHO-OTR cells, Fluo-8 calcium | Oxytocin receptor (Homo sapiens), P30559 | Fluo-8 calcium fluorescence, potentiator mode; 0% = oxytocin EC15, 100% = EC100 | activation, % at 3 µM | 320,000 compounds, 0.061% hits | AID 2445, 2010;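 active = activation above that plate's cutoff, the mean activation of tested compounds plus 3 SD, cut at about 6.6% in these data, passing the limit was not always enough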;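 also: 100% uses oxytocin at 75 nM as the full agonist control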
Target sequence (P30559 whole entry, looked up): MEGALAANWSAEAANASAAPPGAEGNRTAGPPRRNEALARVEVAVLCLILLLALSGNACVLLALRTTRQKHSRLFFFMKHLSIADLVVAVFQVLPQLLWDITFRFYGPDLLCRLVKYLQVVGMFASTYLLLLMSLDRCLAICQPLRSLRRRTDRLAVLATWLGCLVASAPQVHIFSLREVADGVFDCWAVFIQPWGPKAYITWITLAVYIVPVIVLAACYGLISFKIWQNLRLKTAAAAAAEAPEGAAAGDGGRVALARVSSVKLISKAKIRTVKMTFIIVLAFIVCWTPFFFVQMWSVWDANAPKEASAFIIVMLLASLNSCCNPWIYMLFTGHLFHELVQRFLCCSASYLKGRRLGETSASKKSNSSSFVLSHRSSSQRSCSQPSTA
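System: human OTR in CHO cells / Also added: sub-maximal oxytocin, roughly EC15 / Control set: EC15 oxytocin low, 75 nM oxytocin high / Schedule: 6 min compound pre-incubation at room temperature, 100 s kinetic read / Compound: single-point 3.0 µM / Replication: singlicate / Technique: Fluo-8 calcium dye fluorescence / Read-out basis: % activation of max/min ratio relative to oxytocin controls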
V1aR counter – agonists of human V1a receptor, primary screen, counter-screen for OXTR agonist project, fluorescence, CHO-V1R cells | Fluo-8 calcium fluorescence, agonist mode; 0% DMSO, 100% 3 nM vasopressin | 320,000 compounds, 0.25% hits | AID 2797, 2010 | activation, % at 3 µM;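 active = activation above the mean activation of all tested compounds plus 3 SD, per screening run, cut at about 20% in these data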;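 also: signal is peak over basal fluorescence ratio across a 100 second FLIPR read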
TAAR1 antagonist – human TAAR1 antagonists, primary screen, Fluo-8 calcium fluorescence, CHO RD-HGA16 cells; Trace amine-associated receptor 1 (Homo sapiens), Q96RJ0; antagonist; 360,000 compounds, 1.5% hits; inhibition, % at 3 µM;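 active = inhibition above a per-plate cutoff, the mean inhibition of test compounds on that plate plus 3 SD, cut at about 49% in these data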;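 also: 0% = DMSO plus EC80 beta-PEA response and 100% = DMSO alone without agonist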
Target sequence (Q96RJ0 whole entry, looked up): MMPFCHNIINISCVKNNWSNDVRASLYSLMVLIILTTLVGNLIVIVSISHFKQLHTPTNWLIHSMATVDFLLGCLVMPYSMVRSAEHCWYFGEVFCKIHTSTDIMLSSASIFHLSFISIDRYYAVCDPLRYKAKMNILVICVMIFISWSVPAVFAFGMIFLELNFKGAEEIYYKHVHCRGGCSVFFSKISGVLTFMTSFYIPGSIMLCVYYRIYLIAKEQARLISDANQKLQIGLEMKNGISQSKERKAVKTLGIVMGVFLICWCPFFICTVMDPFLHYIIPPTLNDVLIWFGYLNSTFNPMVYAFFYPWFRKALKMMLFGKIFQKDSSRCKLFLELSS
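System: CHO RD-HGA16 cells bearing hTAAR1. Reagent: EC80 β-phenethylamine stimulus. Schedule: seeding 17-24 h prior, 75-min 37 °C, 30-min RT dye loading. Signal: Fluo-8 intracellular calcium dye fluorescence, real-time kinetic reads. Read-out: % inhibition from peak post-agonist over basal fluorescence ratio. Benchmarks: vehicle wells and EC80 agonist wells. Replicates: n of 1.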
TAAR1 ag – human TAAR1 agonists, primary screen, Fluo-8 calcium fluorescence, CHO RD-HGA16 cells. Trace amine-associated receptor 1 (Homo sapiens), Q96RJ0. vehicle wells 0%, saturating PEA agonist 100%. activation, % at 3 µM. 360,000 compounds, 0.99% hits. AID 624467, 2012;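 active = activation above the mean activation of all test compounds in the run plus 3 SD, cut at about 38% in these data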
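System: CHO RD-HGA16 cells carrying human TAAR1 plus Gα16; Incubation: 17-24 h seeding, 75 min 37 °C dye, 30 min RT; Measured by: Fluo-8 fluorescence, 5 s baseline then 140 s kinetic read; Control set: DMSO and PEA EC100; Replication: single well for each compound.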
OXTR ag – human OXTR agonists, primary screen, fluorescence, CHO-OTR cells, Fluo-8 calcium; Fluo-8 calcium fluorescence; normalized: DMSO 0%, oxytocin 100%; activation, % at 3 µM; 320,000 compounds, 0.32% hits;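 active = activation above the mean of all tested compounds plus 3 SD, cutoff set per screening run, cut at about 20% in these data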;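 also: peak over basal fluorescence ratio from a 100 s FLIPR kinetic read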
Active calls of the source: *; . = no result shown.

SMILES | OXTR potentiate | V1aR counter | TAAR1 antagonist | TAAR1 ag | OXTR ag
CCN(CC)S(=O)(=O)c1ccc2oc(SCc3ccc(F)cc3)nc2c1 | -24 | 8 | 55* | 11 | 2
CCOc1ccc(CCNC(=O)c2c(C)noc2C)cc1OCC | 2 | 1 | -3 | 1 | 1
COc1ccc(OC)c(NC(=O)CSc2ncnc3sc(C)cc23)c1 | . | . | 11 | 18 | .
O=[N+]([O-])c1ccc(C(=S)N2CCC(Cc3ccccc3)CC2)cc1 | -2 | 0 | 53* | 3 | -2
COc1ccc(C2=NS(=O)(=O)N(C)C(C(=O)NC(C)c3ccccc3)=C2)cc1OC (stereo not drawn) | -10 | 0 | 14 | 2 | 1
Cn1ccc(NS(=O)(=O)c2cc(Br)ccc2Br)n1 | 4 | 0 | -5 | 0 | 0
CCOC(=O)c1c(C)[nH]c(C)c1S(=O)(=O)NCCc1cccs1 | -1 | 1 | -10 | 41* | 0
CCCN1C(=O)/C(=C/c2ccc(N3CCOCC3)cc2)NC1=S | -35 | 31* | 43 | 54* | 25*
COc1ccc(S(=O)(=O)CC(=O)c2cc3cc(Br)ccc3oc2=O)cc1 | -11 | 1 | 43 | 42* | 1
COc1ccccc1CC(=O)Nc1ccc(-c2nnc(-c3ccco3)o2)cc1 | -6 | 0 | 46 | 13 | -2
COC(=O)c1c(C)oc2ccc(N(C(=O)c3ccncc3)S(=O)(=O)c3ccc4ccccc4c3)cc12 | -1 | 7 | 50* | 2 | 3
Cn1c(N2CCN(C(c3ccccc3)c3ccccc3)CC2)nc2ccccc21 | -6 | 1 | 50* | 1 | -2
CCN=C(NCC)SC1CC(=O)N(c2ccccc2)C1=O (stereo not drawn) | -19 | 1 | 51* | 26 | -1
COc1ccccc1C/C(N)=N/OC(=O)COc1cccc2ccccc12 | -9 | 2 | -9 | 10 | 2
Cc1ccc(-c2nn3cnnc3c3ccccc23)cc1 | -11 | -1 | -12 | 0 | -2
CCn1ncc(C2=NOC(C(=O)Nc3cnn(C45CC6CC(CC(C6)C4)C5)c3)C2)c1C (stereo not drawn) | -9 | 25* | . | . | 35*
Cc1ccccc1C(=O)Nc1cccc(NC(=S)NC(=O)c2cccs2)c1 | -8 | 2 | -11 | 4 | -1
CC1=CC(C)(C)N(C(=O)CCl)c2cc(C)ccc21 | -7 | -1 | -13 | 0 | -2
C=CCC[C@@H](Cc1ccc(F)cc1)C(=O)OC[C@@H]1CCCN1C(=O)[C@H](CC=C)CC(=O)N[C@H](CO)Cc1ccccc1 | -8 | 3 | 11 | 8 | -2
CC1(C(=O)NS(=O)(=O)c2ccccc2Cl)CCN1C(=O)CCc1cccs1 (stereo not drawn) | . | . | -24 | 1 | .
O=C(c1n[nH]c2ccccc12)N1CCN(S(=O)(=O)c2ccccc2)CC1 | -8 | 3 | 11 | 4 | 1
CN[C@@H]1CC[C@H](c2ccc(Cl)c(Cl)c2)c2ccccc21 | . | . | 6 | 45* | .
COC(=O)C1=C(C)NC(C)=C(C(=O)OCCN(C)Cc2ccccc2)C1c1cccc([N+](=O)[O-])c1 (stereo not drawn) | -9 | -1 | 49* | -1 | -1
CCN(CC)c1ccc(/C=C(/C#N)C(=O)NC(C)C)o1 | -5 | 8 | -2 | 11 | 12
COC(=O)c1cc2c(c3c4ccccc4n(S(=O)(=O)c4ccc(OC)cc4)c13)C(=O)N(Cc1ccccc1OC)C2 | . | . | -12 | -1 | .
SMILES | OXTR potentiate | V1aR counter | TAAR1 antagonist | TAAR1 ag | OXTR ag
CCc1c(-c2cccc(OC)c2)ncn1CCc1ccccc1OC | . | . | -11 | 13 | .
N#Cc1ccc(NCC(=O)Nc2ccc(S(=O)(=O)N3CCCCC3)cc2)cc1 | -5 | 11 | 21 | 39* | 7
COc1cc(/C=C2\SC(=S)N(NS(=O)(=O)c3ccccc3)C2=O)cc(OC)c1OC | -4 | 0 | -6 | -6 | -1
CCc1ccc(N2C=C(C(=O)OC)C(c3ccc(OC)cc3)C(C#N)=C2N)cc1 (stereo not drawn) | . | . | 59* | -1 | .
CC(=O)c1c(COC(=O)c2ccncc2)nc2ccccc2[n+]1[O-] | -13 | 1 | -20 | 6 | 0
CCC(=O)N[C@@H]1CC[C@@H](CCNC(=O)Nc2ccc(F)cc2)O[C@@H]1CO | . | . | 1 | 4 | .
COc1ccc(N2CCN(C(=O)c3cc(C)on3)CC2)cc1 | -1 | 2 | -1 | 1 | 1
O=C1Nc2ccccc2/C1=C\C(=O)c1ccccc1 | -22 | 1 | 20 | 12 | 0
CC(C)Oc1cc(F)ccc1-c1cc(C(=O)Nc2ccccc2)[nH]n1 | . | . | 54* | 0 | .
O=C(c1cc(-c2cccnc2)nc2ccc(Cl)cc12)N1CCN(S(=O)(=O)c2cccs2)CC1 | -5 | 3 | 51* | 10 | 2
COc1ccc(NC(=O)c2cc(-c3cc(F)ccc3OC(C)C)n[nH]2)c(C)c1 | . | . | 86* | 45* | .
CCCS(=O)(=O)NC(=O)C1(C)CCCN(C(=O)c2ccc(OC)cc2OC)C1 (stereo not drawn) | . | . | -9 | 1 | .
O=C1/C(=C\c2ccc(Cl)c(Cl)c2)CN(C(=O)CCN2CCOCC2)C/C1=C/c1ccc(Cl)c(Cl)c1 | . | . | 57* | 12 | .
Clc1cccc(-c2nc(NCCCN3CCOCC3)c3ccccc3n2)c1 | -14 | 2 | 29 | 16 | 6
CCCc1ccc(OCc2ccc(C(=O)N3CCN(c4ccccn4)CC3)o2)c(OC)c1 | -11 | 4 | 51* | 9 | 4
CCOCCc1nnc(NC(=O)Cc2ccc(Br)cc2)s1 | -8 | 11 | -12 | 46* | 10
O=C(CCC(=O)OCc1ccc(C(=O)Oc2ccccc2)cc1)Nc1cccc2ccccc12 | -7 | 1 | 49* | 8 | -1
CCN1CCN(C(c2cccnc2)c2c(NC(=O)c3ccco3)sc(C)c2C)CC1 (stereo not drawn) | -1 | 0 | -5 | 1 | 1
COc1ccc(CCN2C(=O)CN=C2Nc2ccc(F)cc2)cc1OC | -3 | 0 | 0 | 5 | -1
O=C(C1CCN(c2ncnc3c2nc2n3CCCCC2)CC1)N1CCN(c2cccc(Cl)c2)CC1 | -8 | 14 | 63* | 9 | 5
CC(=NNc1nc2ccccc2s1)c1ncccn1 | . | . | 74* | 49* | .
